Data reported in ChEMBL document CHEMBL4382192, “Discovery of a potent dual ALK and EGFR T790M inhibitor” (Eur J Med Chem, 2017).

Key:
[1] = target: MAP kinase-activated protein kinase 5 (Homo sapiens) (UniProt Q8IW41); assay: Binding affinity to wild-type human partial length MAPKAPK5 (M1 to D322 residues) expressed in mammalian expression system assessed as residual binding level at 1 uM by Kinomescan method relative to control
[2] = target: Focal adhesion kinase 1 (Homo sapiens) (UniProt Q05397); assay: Binding affinity to wild-type human partial length FAK (D402 to R696 residues) expressed in bacterial expression system assessed as residual binding level at 1 uM by Kinomescan method relative to control
Focal adhesion kinase 1 (Homo sapiens), sequence (Q05397 2-1052 limits assumed): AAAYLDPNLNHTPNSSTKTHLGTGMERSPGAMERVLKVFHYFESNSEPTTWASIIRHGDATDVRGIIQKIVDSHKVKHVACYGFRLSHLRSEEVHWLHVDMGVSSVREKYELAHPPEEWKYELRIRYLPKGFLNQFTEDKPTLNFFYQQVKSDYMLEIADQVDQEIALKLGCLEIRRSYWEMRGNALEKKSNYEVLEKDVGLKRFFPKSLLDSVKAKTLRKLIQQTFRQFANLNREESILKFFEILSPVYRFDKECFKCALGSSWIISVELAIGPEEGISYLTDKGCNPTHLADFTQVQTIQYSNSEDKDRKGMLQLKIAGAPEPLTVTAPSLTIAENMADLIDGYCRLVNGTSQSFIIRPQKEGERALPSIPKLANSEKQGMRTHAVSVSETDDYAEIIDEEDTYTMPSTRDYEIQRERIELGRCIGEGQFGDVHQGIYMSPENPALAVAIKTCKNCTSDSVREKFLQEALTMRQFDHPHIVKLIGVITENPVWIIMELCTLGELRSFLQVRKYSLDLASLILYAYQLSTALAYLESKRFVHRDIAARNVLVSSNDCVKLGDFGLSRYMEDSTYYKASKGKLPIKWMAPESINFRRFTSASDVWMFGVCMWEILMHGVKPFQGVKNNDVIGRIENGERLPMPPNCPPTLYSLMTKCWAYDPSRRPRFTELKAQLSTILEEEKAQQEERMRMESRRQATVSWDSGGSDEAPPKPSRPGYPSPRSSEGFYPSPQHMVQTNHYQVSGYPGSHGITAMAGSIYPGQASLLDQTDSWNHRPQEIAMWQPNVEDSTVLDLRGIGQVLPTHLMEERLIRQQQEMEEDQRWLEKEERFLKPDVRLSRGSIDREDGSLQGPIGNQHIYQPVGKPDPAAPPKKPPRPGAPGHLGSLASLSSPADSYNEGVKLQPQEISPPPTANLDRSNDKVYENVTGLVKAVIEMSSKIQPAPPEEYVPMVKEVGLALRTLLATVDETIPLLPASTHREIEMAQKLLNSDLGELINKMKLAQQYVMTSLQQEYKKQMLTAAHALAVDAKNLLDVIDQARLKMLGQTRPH

[3] = target: Phosphatidylinositol 3-kinase catalytic subunit type 3 (Homo sapiens) (UniProt Q8NEB9); assay: Binding affinity to wild-type human partial length VPS34 (S282 to H879 residues) expressed in mammalian expression system assessed as residual binding level at 1 uM by Kinomescan method relative to control
[4] = target: Tyrosine-protein kinase TXK (Homo sapiens) (UniProt P42681); assay: Binding affinity to wild-type human partial length TXK (L238 to W527 residues) expressed in bacterial expression system assessed as residual binding level at 1 uM by Kinomescan method relative to control
Tyrosine-protein kinase TXK (Homo sapiens), sequence (P42681 whole entry, the tested form may be a part): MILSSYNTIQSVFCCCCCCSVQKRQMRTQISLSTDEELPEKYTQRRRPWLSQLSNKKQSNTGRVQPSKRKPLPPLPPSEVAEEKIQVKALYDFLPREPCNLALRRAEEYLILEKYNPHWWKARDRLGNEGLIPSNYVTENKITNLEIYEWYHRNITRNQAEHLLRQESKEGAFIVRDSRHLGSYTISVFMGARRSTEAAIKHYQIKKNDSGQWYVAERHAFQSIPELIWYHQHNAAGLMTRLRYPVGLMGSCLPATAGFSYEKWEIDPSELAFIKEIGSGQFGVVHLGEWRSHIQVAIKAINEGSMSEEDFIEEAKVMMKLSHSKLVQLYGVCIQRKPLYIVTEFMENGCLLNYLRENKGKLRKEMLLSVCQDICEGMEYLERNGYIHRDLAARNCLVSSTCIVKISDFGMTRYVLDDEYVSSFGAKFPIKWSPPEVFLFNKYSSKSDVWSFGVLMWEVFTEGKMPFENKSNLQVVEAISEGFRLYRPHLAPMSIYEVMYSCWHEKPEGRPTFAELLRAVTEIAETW

[5] = target: Serine/threonine-protein kinase VRK2 (Homo sapiens) (UniProt Q86Y07); assay: Binding affinity to wild-type human partial length VRK2 (M1 to T336 residues) expressed in mammalian expression system assessed as residual binding level at 1 uM by Kinomescan method relative to control
[6] = target: Ribosomal protein S6 kinase alpha-6 (Homo sapiens) (UniProt Q9UK32); assay: Binding affinity to wild-type human partial length N-terminal RSK4 kinase domain 1 (M1 to E397 residues) expressed in mammalian expression system assessed as residual binding level at 1 uM by Kinomescan method relative to control
Ribosomal protein S6 kinase alpha-6 (Homo sapiens), sequence (Q9UK32 whole entry, the tested form may be a part): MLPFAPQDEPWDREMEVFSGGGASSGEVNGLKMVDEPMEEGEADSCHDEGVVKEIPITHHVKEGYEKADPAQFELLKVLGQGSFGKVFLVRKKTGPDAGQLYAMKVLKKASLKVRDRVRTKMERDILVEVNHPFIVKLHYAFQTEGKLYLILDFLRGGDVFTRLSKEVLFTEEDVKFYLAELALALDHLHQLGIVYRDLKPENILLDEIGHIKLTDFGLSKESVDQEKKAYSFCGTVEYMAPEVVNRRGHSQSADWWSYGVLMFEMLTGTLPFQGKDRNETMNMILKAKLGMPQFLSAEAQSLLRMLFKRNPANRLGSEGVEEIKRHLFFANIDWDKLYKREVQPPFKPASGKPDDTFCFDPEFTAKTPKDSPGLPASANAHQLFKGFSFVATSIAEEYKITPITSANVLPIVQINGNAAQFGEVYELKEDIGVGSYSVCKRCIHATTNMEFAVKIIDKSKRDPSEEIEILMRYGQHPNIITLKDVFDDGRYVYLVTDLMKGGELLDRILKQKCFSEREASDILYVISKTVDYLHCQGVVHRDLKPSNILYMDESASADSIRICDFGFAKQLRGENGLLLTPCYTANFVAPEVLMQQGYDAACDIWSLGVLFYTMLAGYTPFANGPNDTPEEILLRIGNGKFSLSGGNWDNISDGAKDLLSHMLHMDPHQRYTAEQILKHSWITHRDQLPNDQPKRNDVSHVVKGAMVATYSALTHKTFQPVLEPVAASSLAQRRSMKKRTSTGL

[7] = target: RAC-beta serine/threonine-protein kinase (Homo sapiens) (UniProt P31751); assay: Binding affinity to wild-type human partial length AKT2 expressed in bacterial expression system assessed as residual binding level at 1 uM by Kinomescan method relative to control
[8] = target: Mitogen-activated protein kinase kinase kinase kinase 5 (Homo sapiens) (UniProt Q9Y4K4); assay: Binding affinity to wild-type human partial length MAP4K5 (M1 to P297 residues) expressed in bacterial expression system assessed as residual binding level at 1 uM by Kinomescan method relative to control
[9] = target: Cyclin-dependent kinase 16 (Homo sapiens) (UniProt Q00536); assay: Binding affinity to wild-type human partial length PCTK1 (G160 to A474 residues) expressed in mammalian expression system assessed as residual binding level at 1 uM by Kinomescan method relative to control
Cyclin-dependent kinase 16 (Homo sapiens), sequence (Q00536 whole entry, the tested form may be a part): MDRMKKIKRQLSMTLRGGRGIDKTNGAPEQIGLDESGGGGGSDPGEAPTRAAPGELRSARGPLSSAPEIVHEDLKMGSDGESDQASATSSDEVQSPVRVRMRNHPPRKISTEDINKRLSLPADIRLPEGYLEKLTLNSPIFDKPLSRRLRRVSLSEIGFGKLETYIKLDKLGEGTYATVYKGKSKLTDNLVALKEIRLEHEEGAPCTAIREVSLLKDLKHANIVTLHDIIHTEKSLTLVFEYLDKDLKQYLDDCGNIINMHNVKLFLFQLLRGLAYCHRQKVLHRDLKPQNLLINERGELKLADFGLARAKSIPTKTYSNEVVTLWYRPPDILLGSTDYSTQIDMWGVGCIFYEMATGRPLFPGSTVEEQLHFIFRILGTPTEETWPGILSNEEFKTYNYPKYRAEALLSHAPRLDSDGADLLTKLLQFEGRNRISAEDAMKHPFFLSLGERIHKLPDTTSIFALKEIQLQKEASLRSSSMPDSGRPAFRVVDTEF

CYP2C9 = CYP2C9 (Homo sapiens, UniProt P11712); assay: Residual activity of CYP2C9 in human liver microsomes at 10 uM using tolbutamide 4-hydroxylase as substrate preincubated for 5 mins followed by NADPH addition measured after 15 mins by LC/MS/MS analysis relative to control; details: probe tolbutamide (4-hydroxylation)
[10] = target: Receptor tyrosine-protein kinase erbB-4 (Homo sapiens, UniProt Q15303); assay: Binding affinity to wild-type human partial length ERBB4 (L690 to K994 residues) expressed in bacterial expression system assessed as residual binding level at 1 uM by Kinomescan method relative to control
[11] = target: Mitogen-activated protein kinase 11 (Homo sapiens) (UniProt Q15759); assay: Binding affinity to wild-type human full length p38-beta (M1 to Q364 residues) expressed in bacterial expression system assessed as residual binding level at 1 uM by Kinomescan method relative to control
[12] = target: Serine/threonine-protein kinase ICK (Homo sapiens) (UniProt Q9UPZ9); assay: Binding affinity to wild-type human partial length ICK (M1 to P314 residues) expressed in mammalian expression system assessed as residual binding level at 1 uM by Kinomescan method relative to control
[13] = system: Phosphatidylinositol 4,5-bisphosphate 3-kinase catalytic subunit alpha isoform (Homo sapiens), P42336 [Q546K]; assay: Binding affinity to human partial length PIK3CA Q546K mutant (R108 to N1068 residues) expressed in mammalian expression system assessed as residual binding level at 1 uM by Kinomescan method relative to control
[14] = target: MAP kinase-interacting serine/threonine-protein kinase 1 (Homo sapiens) (UniProt Q9BUB5); assay: Binding affinity to wild-type human full length MKNK1 (M1 to L424 residues) expressed in mammalian expression system assessed as residual binding level at 1 uM by Kinomescan method relative to control
In short: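 Single-point kinome-wide KINOMEscan binding panel, test compound at 1 μM, run by the provider's standard protocol.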

[15] = target: Vascular endothelial growth factor receptor 1 (Homo sapiens) (UniProt P17948); assay: Binding affinity to wild-type human partial length FLT1 (R781 to F1239 residues) expressed in bacterial expression system assessed as residual binding level at 1 uM by Kinomescan method relative to control
[16] = target: Serine/threonine-protein kinase 32B (Homo sapiens) (UniProt Q9NY57); assay: Binding affinity to wild-type human full length YANK2 (M1 to S414 residues) expressed in bacterial expression system assessed as residual binding level at 1 uM by Kinomescan method relative to control
Serine/threonine-protein kinase 32B (Homo sapiens), sequence (Q9NY57 whole entry, the tested form may be a part): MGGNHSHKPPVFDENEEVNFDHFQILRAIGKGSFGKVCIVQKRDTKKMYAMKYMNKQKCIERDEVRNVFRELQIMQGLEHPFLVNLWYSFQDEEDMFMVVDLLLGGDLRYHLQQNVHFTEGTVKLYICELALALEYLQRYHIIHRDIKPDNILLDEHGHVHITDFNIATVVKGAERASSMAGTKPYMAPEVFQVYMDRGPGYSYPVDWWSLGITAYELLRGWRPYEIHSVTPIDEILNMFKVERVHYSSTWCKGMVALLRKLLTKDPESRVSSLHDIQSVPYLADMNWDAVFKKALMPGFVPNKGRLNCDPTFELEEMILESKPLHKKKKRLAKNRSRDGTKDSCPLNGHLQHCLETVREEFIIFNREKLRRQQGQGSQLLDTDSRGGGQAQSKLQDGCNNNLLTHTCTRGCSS

[17] = target: Cyclin-dependent kinase-like 3 (Homo sapiens) (UniProt Q8IVW4); assay: Binding affinity to wild-type human partial length CDKL3 (M1 to D327 residues) expressed in bacterial expression system assessed as residual binding level at 1 uM by Kinomescan method relative to control
[18] = target: Activin receptor type-2B (Homo sapiens) (UniProt Q13705); assay: Binding affinity to wild-type human ACVR2B (H169 to D504 residues) expressed in bacterial expression system assessed as residual binding level at 1 uM by Kinomescan method relative to control
Activin receptor type-2B (Homo sapiens), sequence (Q13705 whole entry, the tested form may be a part): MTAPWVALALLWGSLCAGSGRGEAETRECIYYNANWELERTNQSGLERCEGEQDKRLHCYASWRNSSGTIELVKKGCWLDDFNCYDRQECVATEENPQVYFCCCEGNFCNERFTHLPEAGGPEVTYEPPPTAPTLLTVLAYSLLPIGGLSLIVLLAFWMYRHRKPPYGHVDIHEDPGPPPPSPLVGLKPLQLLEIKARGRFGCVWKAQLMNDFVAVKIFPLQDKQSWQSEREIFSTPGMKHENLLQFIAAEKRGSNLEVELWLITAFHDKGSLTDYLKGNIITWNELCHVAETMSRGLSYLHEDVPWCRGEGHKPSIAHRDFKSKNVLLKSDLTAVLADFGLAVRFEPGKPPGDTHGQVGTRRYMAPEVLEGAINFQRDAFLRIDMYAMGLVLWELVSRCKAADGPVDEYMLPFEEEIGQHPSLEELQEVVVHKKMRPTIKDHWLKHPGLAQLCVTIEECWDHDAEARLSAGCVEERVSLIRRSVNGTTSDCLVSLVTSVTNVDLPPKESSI

[19] = target: Ephrin type-A receptor 5 (Homo sapiens) (UniProt P54756); assay: Binding affinity to wild-type human partial length EPHA5 (T627 to V930 residues) expressed in bacterial expression system assessed as residual binding level at 1 uM by Kinomescan method relative to control
[20] = target: Mitogen-activated protein kinase kinase kinase 9 (Homo sapiens) (UniProt P80192); assay: Binding affinity to wild-type human partial length MLK1 (V88 to W426 residues) expressed in bacterial expression system assessed as residual binding level at 1 uM by Kinomescan method relative to control
[21] = target: Receptor tyrosine-protein kinase erbB-2 (Homo sapiens, UniProt P04626); assay: Binding affinity to wild-type human partial length ERBB2 (K646 to V1225 residues) expressed in mammalian expression system assessed as residual binding level at 1 uM by Kinomescan method relative to control
Receptor tyrosine-protein kinase erbB-2, sequence (P04626 whole entry, the tested form may be a part): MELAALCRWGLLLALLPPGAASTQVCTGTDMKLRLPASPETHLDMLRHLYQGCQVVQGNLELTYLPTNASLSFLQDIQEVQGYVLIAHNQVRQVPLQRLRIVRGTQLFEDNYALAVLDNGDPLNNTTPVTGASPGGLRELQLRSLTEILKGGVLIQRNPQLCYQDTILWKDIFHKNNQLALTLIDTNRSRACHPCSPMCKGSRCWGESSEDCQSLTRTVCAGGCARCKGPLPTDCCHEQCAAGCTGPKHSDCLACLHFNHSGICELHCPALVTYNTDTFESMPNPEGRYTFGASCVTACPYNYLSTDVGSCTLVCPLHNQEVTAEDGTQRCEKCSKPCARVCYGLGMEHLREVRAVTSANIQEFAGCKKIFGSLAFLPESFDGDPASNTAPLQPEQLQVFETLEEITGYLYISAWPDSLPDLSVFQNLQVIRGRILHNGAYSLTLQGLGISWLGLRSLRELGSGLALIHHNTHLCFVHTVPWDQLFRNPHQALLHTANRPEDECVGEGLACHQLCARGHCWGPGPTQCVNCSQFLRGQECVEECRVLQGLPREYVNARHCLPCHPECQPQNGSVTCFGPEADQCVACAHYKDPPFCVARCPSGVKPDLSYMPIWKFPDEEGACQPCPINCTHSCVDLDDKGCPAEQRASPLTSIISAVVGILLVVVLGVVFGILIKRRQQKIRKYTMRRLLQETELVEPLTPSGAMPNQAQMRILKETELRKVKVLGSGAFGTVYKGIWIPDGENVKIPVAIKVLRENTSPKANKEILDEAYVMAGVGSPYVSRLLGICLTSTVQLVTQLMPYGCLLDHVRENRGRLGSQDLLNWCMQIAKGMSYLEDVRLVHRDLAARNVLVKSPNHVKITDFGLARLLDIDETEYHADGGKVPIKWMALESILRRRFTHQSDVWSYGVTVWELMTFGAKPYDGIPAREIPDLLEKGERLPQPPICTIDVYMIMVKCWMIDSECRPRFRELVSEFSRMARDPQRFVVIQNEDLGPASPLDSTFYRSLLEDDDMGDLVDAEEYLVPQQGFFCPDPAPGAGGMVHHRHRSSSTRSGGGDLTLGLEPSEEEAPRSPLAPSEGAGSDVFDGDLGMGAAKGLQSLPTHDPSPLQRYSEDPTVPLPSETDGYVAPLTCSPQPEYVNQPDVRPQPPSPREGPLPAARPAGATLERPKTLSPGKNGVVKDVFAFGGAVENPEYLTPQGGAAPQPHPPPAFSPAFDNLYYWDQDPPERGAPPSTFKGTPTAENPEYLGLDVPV

[22] = target: Ephrin type-A receptor 1 (Homo sapiens) (UniProt P21709); assay: Binding affinity to wild-type human partial length EPHA1 (V588 to I913 residues) expressed in bacterial expression system assessed as residual binding level at 1 uM by Kinomescan method relative to control
CYP3A4 = CYP3A4 (Homo sapiens, UniProt P08684); assay: Residual activity of CYP3A4 in human liver microsomes at 10 uM using midazolam 1-hydroxylase as substrate preincubated for 5 mins followed by NADPH addition measured after 15 mins by LC/MS/MS analysis relative to control; details: probe midazolam (1-hydroxylation)

C=CC(=O)Nc1cc(Nc2ncc(Cl)c(Nc3ccccc3S(=O)(=O)C(C)C)n2)c(OC)cc1N(C)CCN(C)C
Activity [1]: 100%
Activity [2]: 0%
Activity [3]: 67%
Activity [4]: 0.65%
Activity [5]: 98%
Activity [6]: 15%
Activity [7]: 94%
Activity [8]: 66%
Activity [9]: 91%
Activity at […], 10 µM (CYP2C9): 83%
Activity [10]: 0%
Activity [11]: 96%
Activity [12]: 65%
Activity [13]: 83%
Activity [14]: 90%
Activity [15]: 47%
Activity [16]: 2.4%
Activity [17]: 66%
Activity [18]: 96%
Activity [19]: 88%
Activity [20]: 39%
Activity [21]: 0%
Activity [22]: 12%
Activity at […], 10 µM (CYP3A4): 44%
